Experimental data published in publication PMC11951523 (Genome Biology, 2025).
pIC50, pKd: −log10 of the molar value. Like-named read-outs stand apart in the source and are kept apart here.

Key:
SpyCas9 [1] = target: T1, SpyCas9 (Streptococcus pyogenes serotype M1, UniProt Q99ZW2); assay: biochemical; settings: for activity on Cas9 (structure–activity relationship of pamoic acid): SpyCas9, standard assay conditions; for pIC50: Spy Cas9
SpyCas9 [2] = assay: biochemical; design: species or system Streptococcus pyogenes
SauCas9 [3] = target: T2, SauCas9 (Staphylococcus aureus, UniProt J7RUA5); assay: In vitro purified enzyme activity assay for SauCas9; format: biochemical; settings: IC50, in vitro purified enzyme assay, Sau Cas9
T2 sequence (J7RUA5 1-1053): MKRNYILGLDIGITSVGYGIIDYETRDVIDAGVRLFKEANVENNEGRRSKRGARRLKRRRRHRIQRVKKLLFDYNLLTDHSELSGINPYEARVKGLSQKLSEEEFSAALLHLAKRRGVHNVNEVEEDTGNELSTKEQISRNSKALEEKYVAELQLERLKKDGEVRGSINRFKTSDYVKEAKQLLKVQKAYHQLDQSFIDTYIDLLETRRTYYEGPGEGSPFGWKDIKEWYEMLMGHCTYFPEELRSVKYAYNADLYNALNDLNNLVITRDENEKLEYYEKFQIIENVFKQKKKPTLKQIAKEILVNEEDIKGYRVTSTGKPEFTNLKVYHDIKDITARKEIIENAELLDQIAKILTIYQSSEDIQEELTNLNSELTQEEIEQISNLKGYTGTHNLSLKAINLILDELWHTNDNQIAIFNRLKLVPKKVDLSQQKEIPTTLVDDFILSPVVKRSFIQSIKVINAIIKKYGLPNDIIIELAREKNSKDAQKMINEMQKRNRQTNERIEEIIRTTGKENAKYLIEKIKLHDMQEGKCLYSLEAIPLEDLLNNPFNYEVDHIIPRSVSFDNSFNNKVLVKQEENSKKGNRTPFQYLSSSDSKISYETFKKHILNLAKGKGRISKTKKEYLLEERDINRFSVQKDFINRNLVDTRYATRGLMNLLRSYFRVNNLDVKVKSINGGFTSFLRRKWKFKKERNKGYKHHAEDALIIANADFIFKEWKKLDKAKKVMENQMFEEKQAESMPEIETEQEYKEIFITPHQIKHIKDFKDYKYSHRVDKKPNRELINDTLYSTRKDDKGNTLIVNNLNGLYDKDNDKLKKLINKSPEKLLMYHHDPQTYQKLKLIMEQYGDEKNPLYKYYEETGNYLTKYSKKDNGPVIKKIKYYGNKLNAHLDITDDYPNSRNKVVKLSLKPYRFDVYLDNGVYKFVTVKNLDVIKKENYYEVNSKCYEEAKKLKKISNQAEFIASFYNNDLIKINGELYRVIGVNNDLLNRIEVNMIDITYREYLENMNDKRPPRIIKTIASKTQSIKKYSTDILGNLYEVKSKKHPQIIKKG

SpyCas9 [4] = target: T1, SpyCas9; assay: Two-plasmid-based bacterial survival assay; format: cell-based; settings: IC50, bacteria-based assay, Spy Cas9; bacterial survival assay using pCas and pTarget-sgSSEA plasmids, E. coli MG1655
Procedure, shortened: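 E. coli MG1655 competent cells carrying pCas (SpyCas9) electroporated with pTarget-sgSSEA, or the pT-sgControl plasmid as reference. Test compound added to the electroporated bacteria for 1.5 h at 32 °C, then plated on LB with kanamycin and spectinomycin and incubated overnight. Colonies counted and expressed as a percentage of the compound-treated sgControl strain at the same concentration (100%).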

SpyCas9 [5] = target: T1, SpyCas9; format: cell-based
Procedure, shortened: (§1)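 MG1655 competent cells carrying pCas (SpyCas9 or SauCas9) were electroporated with 300 ng pTarget-sgSSEA (867 bp) or its Sau version, which carries an 867-bp homologous recombination repair template. Test compound was added to 700 μl LB right after electroporation, held 1.5 h at 32 °C, then plated on LB agar with 100 μg/ml kanamycin and 100 μg/ml spectinomycin. The SSEA site was genotyped by PCR.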

SauCas9 [6] = target: T2, SauCas9; format: cell-based
Procedure, shortened: as §1

SpyCas9 [7] = target: T1, SpyCas9; assay: GFP-disruption assay in HEK293FT cells; format: cell-based
SpyCas9 [8] = target: T1, SpyCas9; format: cell-based; remark: listed apart in the source
Procedure, shortened: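 HEK293FT cells, ~2 × 10^5 per well, were seeded 1 day before transfection (Lipofectamine 3000) with 1 μg PX459-SpyCas9-sgCOSMC, -sgEMX1 or -sgControl. Test compound was added 0 or 6 h post-transfection, and cells were kept 24 h at 37 °C, then selected with 2.5 μg/ml puromycin for 36–48 h. Target loci were PCR-amplified, Sanger-sequenced and scored by TIDE.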

SauCas9 [9] = target: T2, SauCas9; assay: SauCas9-mediated genome editing of COSMC in HEK293FT cells, TIDE analysis; format: cell-based
Procedure, shortened: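 HEK293FT wt cells were co-transfected (Lipofectamine 3000) with 1 μg miniCMV-SaCas9 and 1 μg pGL3 carrying sgCOSMC-Sau or sgControl. Test compound was added right after transfection for 24 h, followed by 2.5 μg/ml puromycin selection. The COSMC locus was PCR-amplified (40 cycles), Sanger-sequenced, and editing efficiency was obtained by TIDE analysis.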

BE4 base editor = BE4 base editor (Streptococcus pyogenes, UniProt Q99ZW2, D10A); assay: BE4-mediated base editing of EMX1 in HEK293FT cells, EditR analysis; format: cell-based
FnoCas12a = FnoCas12a (Francisella tularensis subsp. novicida, UniProt A0Q7Q2); format: biochemical
LbaCas12a = LbaCas12a activity assay; format: biochemical, Lachnospiraceae bacterium; settings: complete inhibition refers to 50 μM or above
[10] = system: SpyCas9-mediated genome editing of PCSK9; assay: SpyCas9-mediated anti-PCSK9 mouse model by hydrodynamic injection; format: in vivo, BALB/c mice; settings: for plasma total cholesterol restored to the level of the control: 3rd blood collection
Procedure, shortened: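 On days 1, 4 and 7, 90 μg PX459-SpyCas9-sgPCSK9 or -sgControl in 2 ml saline was injected hydrodynamically into the tail vein over 5–8 s. Orbital blood (~100 μl) was taken days 2, 5 and 8, and heparin plasma (20 μl) was assayed by PCSK9 ELISA.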

E. coli MG1655 = assay: Toxicity to bacteria in the two-plasmid-based bacterial survival assay; format: cell-based; settings: for toxicity to E. coli: MG1655, bacterial survival assay
Procedure, shortened: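 MG1655 pCas-competent cells were electroporated with pT-sgControl. Test compound was added to 700 μl LB immediately afterwards and incubated 1.5 h at 32 °C, then plated on LB agar with kanamycin and spectinomycin (100 μg/ml each). Colonies were counted after overnight incubation; biological replicates n = 3.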

SpyCas9 [11] = target: T1, SpyCas9; assay: Surface plasmon resonance assay; format: binding
Procedure, shortened: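 His-tagged SpyCas9, Ni–NTA purified and imidazole-eluted, amine-coupled to a CM5 chip at 100 μg/ml. Test compounds were diluted in 1× PBST to a series of concentrations and injected at 30 μl/min, with 120 s association and 120 s dissociation. Equilibrium KD was fitted from the response curves.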

[12] = in humans; cited from earlier work
[13] = IC50, in vitro purified enzyme assay, linear substrates (87 bp oligonucleotide or 2.5 kb linear DNA)
[14] = IC50, in vitro purified enzyme assay, supercoil (circular) plasmid substrate pcDNA3.1/CT-GFP
[15] = linear substrates (87 bp oligonucleotide)
[16] = supercoil (circular) plasmid substrate

Row | SMILES | activity on Cas9 (structure–activity relationship of pamoic acid) (SpyCas9 [1]) | pIC50 (SpyCas9 [1]; [13]) | pIC50 (SpyCas9 [1]; [14]) | pIC50 (SauCas9 [3]; [15]) | pIC50 (SauCas9 [3]; [16]) | pIC50 (SpyCas9 [4]) | pIC50 (SpyCas9 [5]) | pIC50 (SauCas9 [6]) | effect on the activity of FnoCas12a (FnoCas12a) | effect on the activity of LbaCas12a (LbaCas12a) | also measured
1 | Nc1ccc(O)c(C(=O)O)c1 [5-aminosalicylic acid] | inactive | – | – | – | – | – | – | – | – | – | –
2 | CC1(C)[C@@H](OC(=O)CCC(=O)O)CC[C@]2(C)[C@H]3C(=O)C=C4[C@@H]5C[C@@](C)(C(=O)O)CC[C@]5(C)CC[C@@]4(C)[C@]3(C)CC[C@@H]12 [Carbenoxolone] | – | 5.00 to 5.30 | ~4.00 | 4.30 to 4.60 | 3.70 to 4.00 | ~3.70 | 4.00 to 4.30 | 3.70 to 4.00 | inactive to or weakly inhibited | inactive to or weakly inhibited | effect of mutation of catalytic residues D10 or H840 on the IC50 (SpyCas9 [2]): did not affect; pIC50 (SpyCas9 [7]): 4.70 to 5.00; pIC50 (SpyCas9 [8]): 4.30 to 4.70; pIC50 (SauCas9 [9]): 4.30 to 4.70; pIC50 (BE4 base editor): 4.30 to 4.70; effect on the basal level of PCSK9 in vehicle-treated (sgControl) mice ([10]; 160 mg/kg): did not interfere; plasma total cholesterol restored to the level of the control ([10]; 160 mg/kg): largely restored; preventive effect on loss of plasma PCSK9 ([10]; high doses of 80 or 160 mg/kg, 2nd or 3rd treatment cycle): strong preventive effects; toxicity to E. coli (E. coli MG1655): did not appear to be much toxic
3 | COc1cccc2c1C(=O)c1c(O)c3c(c(O)c1C2=O)C[C@@](O)(C(=O)CO)C[C@@H]3O[C@H]1C[C@H](N)[C@@H](O)[C@H](C)O1 [Epirubicin] | – | 5.30 to 5.70 | 5.30 to 5.70 | 4.90 to 5.20 | 5.20 to 5.50 | 5.20 to 5.50 | 4.90 to 5.20 | ~5.20 | completely inhibit | completely inhibit | pKd (SpyCas9 [11]): < 3.00; toxicity to electroporated bacteria (E. coli MG1655; at a concentration of 50 μM): significant toxicity; site of metabolism / elimination [12]: mainly metabolized in human liver
4 | OCCOCCN1CCN(C(c2ccccc2)c2ccc(Cl)cc2)CC1 (stereo not shown) [Hydroxyzine pamoate] | – | 4.30 to 4.70 | < 3.70 | – | – | – | – | – | – | – | –
5 | O=C(O)c1cc(/N=N/c2ccc(O)c(C(=O)O)c2)ccc1O [Olsalazine, olsalazine] | inactive | – | – | – | – | – | – | – | – | – | –
6 | CN1CCCN=C1/C=C/c1cccc(O)c1 [Oxantel pamoate] | – | – | – | – | – | – | – | – | – | – | pIC50 (SpyCas9 [1]; read-out: IC50, in vitro purified enzyme assay, supercoil (circular) plasmid substrate pcDNA3.1/CT-GFP): < 3.70
7 | O=C(O)c1cc2ccccc2c(Cc2c(O)c(C(=O)O)cc3ccccc23)c1O [Pamoic acid] | – | 4.70 to 5.00 | 3.22 to 3.40 | 4.30 to 4.60 | 3.00 to 3.30 | 3.40 to 3.70 | ~3.40 | 3.30 to 3.60 | inactive to or weakly inhibited | inactive to or weakly inhibited | effect of mutation of catalytic residues D10 or H840 on the IC50 (SpyCas9 [2]): did not affect; pIC50 (SpyCas9 [7]): 4.30 to 4.70; pIC50 (SpyCas9 [8]): 4.30 to 4.70; pIC50 (SauCas9 [9]): 4.30 to 4.70; pIC50 (BE4 base editor): ~4.30; plasma total cholesterol restored to the level of the control ([10]; 80 mg/kg): largely restored; effect on the basal level of PCSK9 in vehicle-treated (sgControl) mice ([10]; 160 mg/kg): did not interfere; plasma total cholesterol restored to the level of the control ([10]; 160 mg/kg): largely restored; restoration of plasma PCSK9 level ([10]; 80 or 160 mg/kg intraperitoneal, 1st, 2nd, or 3rd treatment cycle): completely restore; dose from which a dose-dependent preventative effect on plasma PCSK9 starts ([10]; intraperitoneal): ≥ 20 mg/kg; effect on PCSK9 allele modifications in liver (NGS) ([10]; medium dose of 40 mg/kg): largely reduced but not totally prevented; toxicity to E. coli (E. coli MG1655): did not appear to be much toxic; site of metabolism / elimination [12]: mainly metabolized in human liver
8 | O=C(O)c1ccccc1O [Salicylic acid, salicylic acid] | inactive | – | – | – | – | – | – | – | – | – | –
